Among the data in ChEMBL document CHEMBL3351225, “Design, synthesis, and structure-activity and structure-pharmacokinetic relationship studies of novel [6,6,5] tricyclic fused oxazolidinones leading to the discovery of a potent, selective, and orally bioavailable FXa inhibitor” (J Med Chem, 2014) are IC50, 2aPTT and Activity values, retold here.

One test concerns the target Coagulation factor X (Homo sapiens, UniProt P00742). Description: Inhibition of human factor 10a using N-Z-D-Arg-Gly-Arg-pNA, S-2765 chromogenic substrate.
Test [1] deals with Plasma. Description: Anticoagulant activity in citrated rabbit plasma assessed as activated partial thromboplastin time preincubated for 10 mins at 37 degC by coagulometry. It is filed as functional, Oryctolagus cuniculus. The procedure, abridged: (§1)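 Test compound or DMSO added to citrated rabbit plasma (3.8% sodium citrate, 10:90 v/v) and preincubated 10 min at 37 °C. PT and aPTT clotting times measured on a coagulometer with commercial kits. Activity expressed as the concentration needed to double plasma clotting time (CT2, μM).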

The subject of test [2] is Plasma. Description: Anticoagulant activity in citrated rabbit plasma assessed as drug concentration required to double plasma clotting time preincubated for 10 mins at 37 degC by coagulometry. It counts as functional, Oryctolagus cuniculus. The method in brief:
as §1

Molecules are shown by their SMILES.

Coagulation factor X, sequence (P00742 41-179 limits assumed): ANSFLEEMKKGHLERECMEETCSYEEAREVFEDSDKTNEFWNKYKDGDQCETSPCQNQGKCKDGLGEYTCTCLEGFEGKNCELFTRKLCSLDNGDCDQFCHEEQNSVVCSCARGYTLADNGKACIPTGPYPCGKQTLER
Coagulation factor X, sequence (P00742 235-488 limits assumed): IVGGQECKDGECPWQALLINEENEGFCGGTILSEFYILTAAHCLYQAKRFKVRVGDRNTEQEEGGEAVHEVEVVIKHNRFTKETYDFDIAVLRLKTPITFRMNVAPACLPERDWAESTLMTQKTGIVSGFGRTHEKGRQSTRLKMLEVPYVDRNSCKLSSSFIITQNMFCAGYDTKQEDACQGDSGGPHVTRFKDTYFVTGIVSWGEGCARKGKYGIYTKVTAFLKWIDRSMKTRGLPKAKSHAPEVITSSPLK

In turn, `O=C(NC[C@@H]1OC(=O)N2c3ccc(N4CCOCC4=O)cc3OC[C@@H]12)c1sc2cc(Cl)ccc2c1Cl` registered an IC50 against Coagulation factor X above 100000 nM.
Same read-out and setting: the same measure for `O=C(Nc1ccc(Cl)s1)[C@@H]1OC(=O)N2c3ccc(N4CCOCC4=O)cc3OC[C@@H]12`: above 100000 nM.
`O=C(NC[C@@H]1OC(=O)N2c3ccc(N4CCOCC4=O)cc3OC[C@@H]12)c1ccc(Cl)cc1`: the 2aPTT in the test with Plasma [1] was found to be 0.93 µM. The Activity in the test with Plasma [2] amounted to 1.06 µM. Further, at Coagulation factor X, the IC50 was 160 nM.
On Coagulation factor X, `O=C(NC[C@@H]1OC(=O)N2c3ccc(N4CC[C@@H](O)CC4=O)cc3OC[C@@H]12)c1ccc(Cl)s1` registered an IC50 of 130 nM.
Turning to `O=C(Nc1ccc(Cl)cn1)[C@@H]1OC(=O)N2c3ccc(N4CCOCC4=O)cc3OC[C@@H]12`, the IC50 against Coagulation factor X was above 100000 nM.
Compound `O=C(NC[C@@H]1OC(=O)N2c3ccc(N4CCOCC4=O)cc3OC[C@@H]12)c1cc2c(Cl)cccc2s1` displayed an IC50 against Coagulation factor X above 100000 nM.
Same read-out and setting: the same measure for `O=C(NC[C@@H]1OC(=O)N2c3ccc(N4CCOCC4=O)cc3OC[C@@H]12)C(=O)Nc1ccc(Cl)s1`: 560 nM; for `O=C(NC[C@@H]1OC(=O)N2c3ccc(N4CC[C@H](F)CC4=O)cc3OC[C@@H]12)c1ccc(Cl)s1`: 46.6 nM.
`O=C(NC[C@@H]1OC(=O)N2c3ccc(N4CCOCC4=O)cc3OC[C@@H]12)c1cc2ccc(Cl)cc2s1`: on Coagulation factor X, it took 1750 nM to reach half-maximal inhibition (IC50).
As for `O=C(NC[C@@H]1OC(=O)N2c3ccc(N4CCC5(CC4=O)OCCO5)cc3OC[C@@H]12)c1ccc(Cl)s1`, at Coagulation factor X, the IC50 worked out at 2510 nM.
For the compound `O=C(NC[C@@H]1OC(=O)N2c3ccc(N4CCOC4=O)cc3OC[C@@H]12)c1ccc(Cl)s1`, on Coagulation factor X, half-maximal inhibition (IC50) was put at 730 nM.
On the same count and under the same terms, the value for `CO[C@@H]1CCN(c2ccc3c(c2)OC[C@H]2[C@H](CNC(=O)c4ccc(Cl)s4)OC(=O)N32)C(=O)C1` was 590 nM; that for `O=C(NC[C@@H]1OC(=O)N2c3ccc(N4CCOCC4=O)cc3OC[C@@H]12)c1cc2cc(Cl)ccc2s1` was 25900 nM; that for `O=C(NC[C@@H]1OC(=O)N2c3ccc(N4CCOCC4=O)cc3[S+]([O-])C[C@@H]12)c1ccc(Cl)s1` (some centres undefined) was 64 nM.
For the compound `CS(=O)(=O)N1CCN(c2ccc3c(c2)OC[C@H]2[C@H](CNC(=O)c4ccc(Cl)s4)OC(=O)N32)C(=O)C1`, inhibition against Coagulation factor X was half-maximal at 4180 nM (IC50).
`CO[C@H]1CCN(c2ccc3c(c2)OC[C@H]2[C@H](CNC(=O)c4ccc(Cl)s4)OC(=O)N32)C(=O)C1` returned an IC50 against Coagulation factor X of 1860 nM.
The same measure, in the same setting: the value for `O=C(NC[C@@H]1OC(=O)N2c3ccc(N4CCN(Cc5ccccc5)CC4=O)cc3OC[C@@H]12)c1ccc(Cl)s1` was 11400 nM; that for `O=C(NC[C@@H]1OC(=O)N2c3ccc(N4CCCCC4=O)cc3S(=O)(=O)C[C@@H]12)c1ccc(Cl)s1` was 50.5 nM; that for `O=C(NC[C@@H]1OC(=O)N2c3ccc(N4CCOCC4=O)cc3OC[C@@H]12)C(Cl)Cl` was 52700 nM.
Still for that read-out and setting: the same measure for `CN1CCN(c2ccc3c(c2)OC[C@H]2[C@H](CNC(=O)c4ccc(Cl)s4)OC(=O)N32)C(=O)C1`: 2210 nM.
Consider `O=C(NC[C@@H]1OC(=O)N2c3ccc(N4CCCCC4=O)cc3SC[C@@H]12)c1ccc(Cl)s1`, for which, in the test on Plasma [1], the 2aPTT turned out to be 0.62 µM. Also, in the test on Plasma [2], the Activity stood at 0.64 µM. The same compound came in with an IC50 against Coagulation factor X of 4.89 nM.
Consider `O=C(NC[C@@H]1OC(=O)N2c3ccc(N4CCOCC4=O)cc3OC[C@@H]12)c1cc(Cl)c(Cl)s1`, for which the midpoint of inhibition against Coagulation factor X, the IC50, lay at 8080 nM.
Take `O=C(NC[C@@H]1OC(=O)N2c3ccc(N4CCOCC4=O)cc3OC[C@@H]12)C(=O)Nc1ccc(Cl)cn1`: the IC50 at Coagulation factor X was 1210 nM.
On the same count and under the same terms, the same measure for `O=C(NC[C@@H]1OC(=O)N2c3ccc(N4CC[C@H](O)CC4=O)cc3OC[C@@H]12)c1ccc(Cl)s1`: 1220 nM; for `CC(=O)N(C)c1ccc2c(c1)OC[C@H]1[C@H](CNC(=O)c3ccc(Cl)s3)OC(=O)N21`: 87.2 nM.
In turn, `CCN1CCN(c2ccc3c(c2)OC[C@H]2[C@H](CNC(=O)c4ccc(Cl)s4)OC(=O)N32)C(=O)C1` came in with an IC50 against Coagulation factor X of 15800 nM.
Turning to `O=C(NC[C@@H]1OC(=O)N2c3ccc(N4CCOCC4=O)cc3OC[C@@H]12)Nc1ccc(Cl)cc1`, the IC50 at Coagulation factor X came to 32.1 nM.
Still for that read-out and setting: the value for `O=C(NC[C@@H]1OC(=O)N2c3ccc(N4CCCCC4=O)cc3CC[C@@H]12)c1ccc(Cl)s1` was 6.59 nM; that for `O=C(NC[C@@H]1OC(=O)N2c3ccc(N4CCOCC4=O)cc3OC[C@@H]12)c1cc2cccc(Cl)c2s1` was above 100000 nM.
`CS(=O)(=O)c1ccccc1-c1ccc2c(c1)SC[C@H]1[C@H](CNC(=O)c3ccc(Cl)s3)OC(=O)N21` showed a half-maximal inhibitory concentration (IC50) against Coagulation factor X of 20.9 nM.
The same measure, in the same setting: the same measure for `O=C(NC[C@@H]1OC(=O)N2c3ccc(N4CCN(S(=O)(=O)c5ccccc5)CC4=O)cc3OC[C@@H]12)c1ccc(Cl)s1`: 5530 nM.
Still for that read-out and setting: the value for `O=C(NC[C@@H]1OC(=O)N2c3ccc(N4CCCCC4=O)cc3NC[C@@H]12)c1ccc(Cl)s1` was 15.2 nM; that for `O=C(NC[C@@H]1OC(=O)N2c3ccc(N4CCOCC4=O)cc3SC[C@@H]12)c1ccc(Cl)cc1` was 45.2 nM; that for `O=C(NC[C@@H]1OC(=O)N2c3ccc(N4CCOCC4=O)cc3OC[C@@H]12)Nc1ccc(Cl)s1` was 88.5 nM.
Still for that read-out and setting: the same measure for `COc1ccc(C(=O)NC[C@@H]2OC(=O)N3c4ccc(N5CCOCC5=O)cc4OC[C@@H]23)cc1`: 4780 nM; for `O=C(NC[C@@H]1OC(=O)N2c3ccc(N4CCOCC4=O)cc3OC[C@@H]12)c1ccc(Cl)cn1`: 710 nM.
At Coagulation factor X, `O=C(NC[C@@H]1OC(=O)N2c3ccc(N4CCNCC4=O)cc3OC[C@@H]12)c1ccc(Cl)s1` showed an IC50 of 190 nM.
Still for that read-out and setting: the value for `O=C(CSCCCl)NC[C@@H]1OC(=O)N2c3ccc(N4CCOCC4=O)cc3OC[C@@H]12` was above 100000 nM; that for `CS(=O)(=O)c1ccccc1-c1ccc2c(c1)SC[C@H]1[C@H](CNC(=O)c3ccc(Cl)cc3)OC(=O)N21` was 1610 nM; that for `O=C(NC[C@@H]1OC(=O)N2c3ccc(N4CCOCC4=O)cc3OC[C@@H]12)C(=O)Nc1ccc(Cl)cc1` was 310 nM.
On the same count and under the same terms, the same measure for `O=C(NC[C@@H]1OC(=O)N2c3ccc(N4CCOCC4=O)cc3OC[C@H]12)c1ccc(Cl)s1`: 57.8 nM.
With `O=C(NC[C@@H]1OC(=O)N2c3ccc(N4CC[C@@H](F)CC4=O)cc3OC[C@@H]12)c1ccc(Cl)s1`, on Coagulation factor X, the IC50 worked out at 40.6 nM.
Same read-out and setting: the value for `CC(=O)N1CCN(c2ccc3c(c2)OC[C@H]2[C@H](CNC(=O)c4ccc(Cl)s4)OC(=O)N32)C(=O)C1` was 74.8 nM; that for `CC(C)(C)OC(=O)N1C[C@H]2[C@H](CNC(=O)c3ccc(Cl)s3)OC(=O)N2c2ccc(N3CCCCC3=O)cc21` was 8180 nM; that for `O=C(NC[C@@H]1OC(=O)N2c3ccc(N4CCOCC4=O)cc3OC[C@@H]12)c1cnc(Cl)s1` was 7060 nM.

As a reminder, the IC50 is the concentration that gives 50% inhibition. Read a high IC50 as a need for much substance.
